Assay results published in ChEMBL document CHEMBL3751796, “Structure-Based Discovery of Novel Cyclophilin A Inhibitors for the Treatment of Hepatitis C Virus Infections” (J Med Chem, 2015).
pEC50, pKd: −log10 of the molar value. Activity calls are given as the source filed them. No cut-off for these calls is given here.

Assays:
[1] = test system: Hepatitis C virus; assay: Antiviral activity against HCV genotype 1b Con1 infected in human Huh7.5 cells assessed as inhibition of NS5A expression at 2 uM by DAPI staining based confocal microscopy; format: functional, organism-based; details: Hepacivirus hominis, isolate Con1, Huh-7
Outline: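 Con1b replicon cells treated at 2 μM. Stained with Alexa red anti-NS5A and Alexa green anti-NS5B antibodies plus DAPI, then imaged by confocal microscopy for colocalization. Images representative of at least three experiments.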

[2] = Cytotoxicity against mock-infected human Huh7.5 cells assessed as reduction in cell viability incubated for 5 hrs by MTT assay; format: cell-based, Huh-7; details: mock-infected Huh7.5 cells
Outline: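 Mock-infected Huh7.5 cells run alongside the JFH1-Luc antiviral assay with 3-fold serial dilutions. Viability read by MTT assay to give CC50.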

[3] = test system: Mus musculus; assay: Toxicity in BALB/c mouse assessed as changes in body weight at 50 mg/kg, iv for 2 weeks; format: organism-based; details: in vivo, 336 h
[4] = test system: Hepatitis C virus; assay: Antiviral activity against HCV genotype 1b Con1 infected in human Huh7 cells xenografted in immunodeficient NOD/SCID mouse assessed as inhibition of HCV RNA level in liver at 50 mg/kg, ip up to 14 days by qRT-PCR method; format: functional, organism-based; details: Hepacivirus hominis, isolate Con1, Huh-7
Outline: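 NOD/SCID mice engrafted intrasplenically with Huh7 HCV-Con1b replicon cells (1 × 10^6 in PBS). From week 6, 50 mg/kg given ip for 14 days, five mice per group. Liver HCV RNA measured by SYBR Green qRT-PCR, 2^−ΔΔCT method, normalized to GAPDH, fold change vs controls.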

[5] = Cytotoxicity against HCV genotype 1b Con1 infected human Huh7.5 cells expressing GFP-fused NS5A assessed as reduction in cell viability measured 72 hrs post infection by hoechst 33342 staining based confocal microscopy; parameters: species or system Huh-7
Outline: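 Huh7 replicon cells expressing NS5A-GFP seeded at 2 × 10^3/well and left overnight, then given serially diluted compound. At 72 h, fixed in 2% PFA and nuclei stained with Hoechst 33342 (10 μg/mL). Automated confocal imaging: GFP-positive cells give activity, nuclei counts give cytotoxicity. EC50/CC50 from nonlinear regression.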

[6] = species on record: Mus musculus; assay: Inhibition of calcium-dependent calcineurin phosphatase activity in ionomycin-stimulated BALB/c mouse splenocytes assessed as reduction in dephosphorylation of R2 phosphopeptide at 1 to 10 uM preincubated for 20 hrs followed by ionomycin stimulation measured after 4 hrs
Outline: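 Mouse splenocytes (2 × 10^6 cells/well) were incubated with compound for 20 h, then stimulated with 1 μg/mL ionomycin for another 4 h or left unstimulated. Calcineurin activity was measured by dephosphorylation of RII phosphopeptide using a cellular activity kit.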

[7] = test system: Hepatitis C virus; assay: Antiviral activity against HCV genotype 1b Con1 infected in human Huh7 cells xenografted in immunodeficient NOD/SCID mouse assessed as inhibition of NS5A expression in liver at 50 mg/kg, ip up to 14 days by DAPI staining based confocal microscopy; format: functional, organism-based; details: Hepacivirus hominis, isolate Con1, Huh-7
Outline: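 Replicon-engrafted NOD/SCID mice, 50 mg/kg ip for 14 days from week 6, n=5. Paraffin liver sections incubated overnight at 4 °C with anti-human hepatocyte (Hep par 1) and anti-NS5A antibodies (1:50). Alexa 488/546 secondaries 1:100 for 2 h, DAPI 5 min, then confocal imaging.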

[8] = test system: Hepatitis C virus; assay: Antiviral activity against HCV genotype 1b Con1 infected in human Huh7.5 cells assessed as upregulation of IFN-alpha mRNA expression incubated up to 96 hrs by qRT-PCR method; format: functional, organism-based; details: Hepacivirus hominis; isolate Con1; Huh-7
Outline: (§1)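 mRNA measured by SYBR Green qRT-PCR using the 2^−ΔΔCT method, normalized to GAPDH and expressed as fold change vs controls.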

[9] = biological target: T1, Peptidyl-prolyl cis-trans isomerase A (Homo sapiens, UniProt P62937)
Target sequence in this assay (P62937 whole entry): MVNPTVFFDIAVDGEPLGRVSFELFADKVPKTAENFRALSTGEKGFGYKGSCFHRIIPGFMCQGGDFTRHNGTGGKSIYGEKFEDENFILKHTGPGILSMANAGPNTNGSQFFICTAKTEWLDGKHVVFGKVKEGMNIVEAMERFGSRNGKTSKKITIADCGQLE

[10] = biological target: Peptidyl-prolyl cis-trans isomerase B (Homo sapiens, UniProt P23284)
[11] = test system: Hepatitis C virus; assay: Antiviral activity against HCV infected in human Huh7.5 cells assessed as inhibition of HCV-specific RNA by qRT-PCR method in presence of ribavirin; format: functional, organism-based; details: Hepacivirus hominis; Huh-7
[12] = test system: Hepatitis C virus; assay: Antiviral activity against recombinant HCV genotype 2a JFH1 infected in human […] for 5 hrs measured on day 3 post infection by luciferase reporter gene assay; format: functional, organism-based, Hepacivirus hominis; details: JFH-1, Huh-7
Outline: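 Huh7.5 cells infected with JFH1-Luc virus (MOI 0.004) for 5 h at 37 °C with 3-fold serial dilutions of compound. Renilla luciferase read from lysates on day 3 postinfection to derive EC50.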

[13] = Cytotoxicity against HCV infected human Huh7.5 cells assessed as cell death by MTT assay in presence of ribavirin; format: cell-based; details: huh-7
[14] = test system: Hepatitis C virus; assay: Antiviral activity against HCV genotype 1b Con1 infected in human Huh7.5 cells assessed as inhibition of NS5B expression in membrane fractions at 2 uM by Western blot analysis; format: functional, organism-based; details: Hepacivirus hominis, isolate Con1, Huh-7
Outline: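 Con1b replicon cells treated with 2 μM. Total lysates, and a membrane fraction prepared by hypotonic buffer, dounce homogenization, 220g spin and then 68 000g for 1 h at 4 °C, analyzed by Western blot for NS5A and NS5B.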

[15] = test system: Hepatitis C virus; assay: Antiviral activity against HCV infected in human Huh7.5 cells assessed as inhibition of IL-8 level by ELISA in presence of telaprevir; format: functional, organism-based; details: Hepacivirus hominis; Huh-7
[16] = species on record: Mus musculus; assay: Activation of calcium-dependent calcineurin phosphatase activity in ionomycin-stimulated BALB/c mouse splenocytes assessed as dephosphorylation of NFAT1 at 1 to 10 uM preincubated for 20 hrs followed by ionomycin stimulation measured after 4 hrs by Western blot analysis
Outline: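 Mouse splenocytes, 2 × 10^6/well, exposed to compound for 20 h at 37 °C, then ionomycin 1 μg/mL for 4 h. Lysed on ice for 10 min and spun at 19 000g. NFAT phosphorylation status in the supernatant read by Western blot with anti-NFATc1 antibody.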

[17] = test system: Hepatitis C virus; assay: Antiviral activity against HCV genotype 1b Con1 infected in human Huh7.5 cells assessed as stimulation of STAT2 expression at 2 uM incubated up to 96 hrs by Western blot analysis; format: functional, organism-based; details: Hepacivirus hominis, isolate Con1, Huh-7, TDE = time-dependent effect
[18] = Cytotoxicity against HCV infected human Huh7.5 cells assessed as cell death by MTT assay in presence of IFN-alpha; format: cell-based; details: huh-7
[19] = test system: Hepatitis C virus; assay: Antiviral activity against HCV genotype 1b Con1 infected in human Huh7.5 cells assessed as stimulation of STAT2 mRNA expression at 2 uM incubated up to 96 hrs by qRT-PCR method; format: functional, organism-based; details: Hepacivirus hominis, isolate Con1, Huh-7, TDE = time-dependent effect; outline: as §1
[20] = biological target: T1, Peptidyl-prolyl cis-trans isomerase A; assay: Inhibition of human Cyclophilin A interaction with HCV genotype 1b Con1 NS5A in human Huh7.5 cells at 2 uM by co-immunoprecipitation assay; format: cell-based; details: Huh-7
Target sequence in this assay (P62937 whole entry, looked up): as the sequence (P62937 whole entry) above

[21] = test system: Hepatitis C virus; assay: Antiviral activity against HCV genotype 1b Con1 infected in human Huh7.5 cells assessed as upregulation of IFN-alpha expression incubated up to 96 hrs by ELISA; format: functional, organism-based; details: Hepacivirus hominis; isolate Con1; Huh-7
Outline: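 Con1b replicon cells, 2 × 10^6/well, treated with 2 μM for up to 4 days at 37 °C. Pooled culture media assayed for IL-8 and IFN-α by ELISA.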

Peptidyl-prolyl cis-trans isomerase B, sequence (P23284 whole entry): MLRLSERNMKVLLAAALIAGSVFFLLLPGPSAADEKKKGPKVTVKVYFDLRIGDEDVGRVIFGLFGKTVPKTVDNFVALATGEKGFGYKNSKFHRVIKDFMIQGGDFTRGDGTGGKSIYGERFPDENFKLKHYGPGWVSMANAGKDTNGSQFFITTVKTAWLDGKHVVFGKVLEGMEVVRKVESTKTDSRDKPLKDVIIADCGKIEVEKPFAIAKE

inhibition [6]: inactive
pKd [9]: 6.24
pKd [10]: 5.68
pEC50 [12]: 5.28
Activity [16]: Active
inhibition [20]: Active
Compound: COc1cc(C(C(=O)NC2CCCCC2)N(C(=O)Cc2c[nH]c3ccccc23)c2ccc(C(C)C)cc2)cc(OC)c1OC (stereo unspecified)
inhibition [1]: Active
CC50 at 5 h [2]: > 100 µM
Activity [3]: Non-toxic
inhibition [4]: Active
CC50 at 72 h [5]: 12.4 µM
inhibition [7]: Active
Activity [8]: Active
inhibition [11]: Active
Activity [13]: Non-toxic
inhibition [14]: Active
inhibition [15]: Active
Activity [17]: tde
Activity [18]: Non-toxic
Activity [19]: tde
Activity [21]: Active
